Experimental data: the array DNA melting data of Ke et al. (doi:10.1101/2024.01.08.574731)

How the values were obtained:
[1] = folding enthalpy; higher = less favourable; fluorescence melt of hairpins on a sequencing array, two-state fit; conditions: sodium 0.088 M
Method in brief: (§1)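 Two-state fits, bootstrapped, provided melting temperature and folding enthalpy from Cy3 fluorescence normalised to pre-quench Cy3 and to control constructs. Library hairpins with annealed Cy3 and quencher oligos were imaged on a sequenced MiSeq flow cell in 50 mM Na-HEPES pH 8.0, 25 mM NaCl, at 2.5 °C intervals up to 60 °C. Four replicates were combined with inverse-variance weighting. A 9.35 °C upward shift was applied to fitted temperatures to match UV melts.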

[2] = melting temperature; fluorescence melt of hairpins on a sequencing array, two-state fit, raised by 9.35 °C to match UV melts; conditions: sodium 0.088 M
Method in brief: as §1

GCTTGTGGAAACACAGGC ((.((((....)))).))
folding enthalpy [1]: -27.2 kcal/mol | Tm [2]: 52 °C

GGAAGCGCGAAAGCGTCC (((..(((....))))))
folding enthalpy [1]: -9.67 kcal/mol | Tm [2]: 37.3 °C

GAAGACGAAAGTCTTC ((((((....))))))
folding enthalpy [1]: -37.7 kcal/mol | Tm [2]: 64.5 °C

GGTGCCGAAAGGCGTACC ((((((....)))..)))
folding enthalpy [1]: -15.5 kcal/mol | Tm [2]: 48.5 °C

GCAGTGCGAAAGCTCTGC ((((.((....)).))))
folding enthalpy [1]: -40.3 kcal/mol | Tm [2]: 65.8 °C

GTCTAAGCGAAAGCTGAC (((..(((....))))))
folding enthalpy [1]: -17.2 kcal/mol | Tm [2]: 43.1 °C

GGTAGTCCGAAAGGAACC (((..(((....))))))
folding enthalpy [1]: -12.4 kcal/mol | Tm [2]: 27.1 °C

GATTATGGAAACATAATC (((((((....)))))))
folding enthalpy [1]: -38.2 kcal/mol | Tm [2]: 49.1 °C

GATCAAGCTTTGATC ((((((...))))))
folding enthalpy [1]: -29.5 kcal/mol | Tm [2]: 43.4 °C

GCGTCGCGAAAGCTAAGC ((.(.((....)).).))
folding enthalpy [1]: -20.2 kcal/mol | Tm [2]: 51.4 °C

GCCTGGCGAAAGCAATGC ((.(.((....)).).))
folding enthalpy [1]: -7.84 kcal/mol | Tm [2]: 26.9 °C

GCTGGGCGAAAGCAAAGC (((..((....))..)))
folding enthalpy [1]: -20.9 kcal/mol | Tm [2]: 54.1 °C

GCGCACGGAAACGTGTGC ((.((((....)))).))
folding enthalpy [1]: -41 kcal/mol | Tm [2]: 67.7 °C

GTAAGCGAAAGCTTAC ((((((....))))))
folding enthalpy [1]: -27.9 kcal/mol | Tm [2]: 67.2 °C

GCCCCATCGAAAGATGGC (((..(((....))))))
folding enthalpy [1]: -7.75 kcal/mol | Tm [2]: 37.9 °C

GTGTTACGAAAGTAGCAC (((.(((....))).)))
folding enthalpy [1]: -35.7 kcal/mol | Tm [2]: 53.9 °C

GATCTTCGAAAAGATC ((((((....))))))
folding enthalpy [1]: -24.9 kcal/mol | Tm [2]: 40.5 °C

CGCTAACGGAAACGTGCG (((..(((....))))))
folding enthalpy [1]: -28.9 kcal/mol | Tm [2]: 48 °C

GTAACGGCGAAAGCCTAC (((..(((....))))))
folding enthalpy [1]: -9.07 kcal/mol | Tm [2]: 20.7 °C

ATCAGTGAAAAATCACTGAA ....................
folding enthalpy [1]: -20.6 kcal/mol | Tm [2]: 31.9 °C

CGACCCGGAAACGGCTCG (((.(((....))).)))
folding enthalpy [1]: -23.7 kcal/mol | Tm [2]: 40.1 °C

GCGCGAGGAAACTCGTGC ((.((((....)))).))
folding enthalpy [1]: -42.3 kcal/mol | Tm [2]: 62.9 °C

GCAGCCGGAAACGGCTAC (.(((((....))))).)
folding enthalpy [1]: -11.3 kcal/mol | Tm [2]: 45.9 °C

GCACTGCGAAAGCCGGGC ((.(.((....)).).))
folding enthalpy [1]: -22.7 kcal/mol | Tm [2]: 57.1 °C

GATCCTAACCAGGATC ((((((....))))))
folding enthalpy [1]: -32.3 kcal/mol | Tm [2]: 52 °C

GATCGGCGAAAGCCAATC (((.(((....))).)))
folding enthalpy [1]: -17.1 kcal/mol | Tm [2]: 43.7 °C

GATCGGTTGCCGATC ((((((...))))))
folding enthalpy [1]: -28.6 kcal/mol | Tm [2]: 59.1 °C

GATCTCTGATGAGATC ((((((....))))))
folding enthalpy [1]: -33.3 kcal/mol | Tm [2]: 51.3 °C

GATCCGTTTACGGATC ((((((....))))))
folding enthalpy [1]: -39.3 kcal/mol | Tm [2]: 68.1 °C

GATCATCGGGATGATC ((((((....))))))
folding enthalpy [1]: -44 kcal/mol | Tm [2]: 53.5 °C

GGGTGTGGAAACACACTC (.(((((....))))).)
folding enthalpy [1]: -23.5 kcal/mol | Tm [2]: 55.4 °C

GCAATGCGAAAGCGTGGC ((.(.((....)).).))
folding enthalpy [1]: -33.7 kcal/mol | Tm [2]: 56.6 °C

GCGAACTTTCGC ((((....))))
folding enthalpy [1]: -20 kcal/mol | Tm [2]: 51.1 °C

GATCGCCGAAAGGCAATC (((.(((....))).)))
folding enthalpy [1]: -17.1 kcal/mol | Tm [2]: 44.8 °C

GATCATGGATATGATC ((((((....))))))
folding enthalpy [1]: -37.9 kcal/mol | Tm [2]: 54.1 °C

GTCTCACGAAAGTGGGAC (((.(((....))).)))
folding enthalpy [1]: -41.5 kcal/mol | Tm [2]: 60.3 °C

GCCCCTGGAAACAGGAGC ((.((((....)))).))
folding enthalpy [1]: -30.6 kcal/mol | Tm [2]: 47.5 °C

GCACTGCGAAAGCTCTGC (((..((....))..)))
folding enthalpy [1]: -17.4 kcal/mol | Tm [2]: 35.8 °C

GGGGTGGGAAACCGCCTC (.((.((....)).)).)
folding enthalpy [1]: -18.6 kcal/mol | Tm [2]: 49.6 °C

GCAATGCGAAAGCTTTGC ((((.((....)).))))
folding enthalpy [1]: -39.1 kcal/mol | Tm [2]: 63 °C

GCGTAGGAACGC ((((....))))
folding enthalpy [1]: -16.3 kcal/mol | Tm [2]: 49.2 °C

GATCAGCGCCTGATC ((((((...))))))
folding enthalpy [1]: -38.9 kcal/mol | Tm [2]: 48.7 °C

GAGGCACCGAAAGGTCTC (((..(((....))))))
folding enthalpy [1]: -11.5 kcal/mol | Tm [2]: 31.3 °C

GCAAAGCGAAAGCATGGC ((.(.((....)).).))
folding enthalpy [1]: -10.3 kcal/mol | Tm [2]: 38.3 °C

GCAGGCGAAAGCCATGC ((((((....))).)))
folding enthalpy [1]: -19.9 kcal/mol | Tm [2]: 61 °C

GCGGTCGCGAAAGCGCGC (((..(((....))))))
folding enthalpy [1]: -16.1 kcal/mol | Tm [2]: 59.7 °C
